Measurements: ChEMBL document CHEMBL1133458, “Synthesis and pharmacological evaluation of thiopyran analogues of the dopamine D3 receptor-selective agonist (4aR,10bR)-(+)-trans-3,4,4a,10b-tetrahydro-4-n-propyl-2H,5H [1]b enzopyrano[4,3-b]-1,4-oxazin-9-ol (PD 128907)” (J Med Chem, 2000)

Tests used:
D(3) dopamine receptor [1] = biological target: D(3) dopamine receptor (Homo sapiens, UniProt P35462); assay: Tested for antagonist binding affinity by measuring displacement of [3H]spiperone from Human Dopamine receptor D3 expressed in CHO K-1 cells; type: cell-based
Sequence of D(3) dopamine receptor (Homo sapiens, UniProt P35462) (P35462 whole entry): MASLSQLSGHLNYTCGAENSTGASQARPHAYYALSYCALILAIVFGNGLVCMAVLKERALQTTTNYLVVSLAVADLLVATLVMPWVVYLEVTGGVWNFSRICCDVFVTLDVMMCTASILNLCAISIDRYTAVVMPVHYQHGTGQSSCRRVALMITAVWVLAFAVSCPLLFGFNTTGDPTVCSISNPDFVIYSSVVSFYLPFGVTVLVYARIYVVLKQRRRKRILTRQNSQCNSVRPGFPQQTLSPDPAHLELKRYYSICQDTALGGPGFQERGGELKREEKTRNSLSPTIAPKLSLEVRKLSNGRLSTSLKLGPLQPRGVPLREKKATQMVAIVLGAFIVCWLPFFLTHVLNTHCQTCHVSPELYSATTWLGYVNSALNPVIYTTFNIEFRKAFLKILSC

D(2) dopamine receptor [2] = biological target: T1, D(2) dopamine receptor (Homo sapiens, UniProt P14416); assay: Tested for antagonist binding affinity by measuring displacement of [3H]spiperone from Human Dopamine receptor D2L expressed in CHO K-1 cells; type: cell-based
T1 sequence (P14416 whole entry): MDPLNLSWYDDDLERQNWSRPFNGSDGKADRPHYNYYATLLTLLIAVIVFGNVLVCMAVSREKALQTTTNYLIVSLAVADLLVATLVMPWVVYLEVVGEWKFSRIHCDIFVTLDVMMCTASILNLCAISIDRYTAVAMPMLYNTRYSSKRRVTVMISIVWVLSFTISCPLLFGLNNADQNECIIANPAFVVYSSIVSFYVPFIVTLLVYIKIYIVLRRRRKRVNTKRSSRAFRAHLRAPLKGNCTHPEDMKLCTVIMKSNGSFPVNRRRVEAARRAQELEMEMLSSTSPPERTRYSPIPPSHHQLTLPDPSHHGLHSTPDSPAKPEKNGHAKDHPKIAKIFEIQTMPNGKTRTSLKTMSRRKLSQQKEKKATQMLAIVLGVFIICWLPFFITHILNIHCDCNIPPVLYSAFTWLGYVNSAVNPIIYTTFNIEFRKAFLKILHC
Procedure, shortened: (§1)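 Displacement of antagonist radioligand [3H]spiperone from D2L or D4.2 receptors; Ki values are means of three separate experiments varying by no more than 25%.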

[3] = biological target: T2, 5-hydroxytryptamine receptor 1A (Rattus norvegicus, UniProt P19327); assay: Tested for binding affinity by measuring displacement of [3H]8-OH-DPAT from rat serotonin 5-hydroxytryptamine 1A receptor in rat hippocampus; NA means Not Active; type: tissue-based
T2 sequence (P19327 whole entry): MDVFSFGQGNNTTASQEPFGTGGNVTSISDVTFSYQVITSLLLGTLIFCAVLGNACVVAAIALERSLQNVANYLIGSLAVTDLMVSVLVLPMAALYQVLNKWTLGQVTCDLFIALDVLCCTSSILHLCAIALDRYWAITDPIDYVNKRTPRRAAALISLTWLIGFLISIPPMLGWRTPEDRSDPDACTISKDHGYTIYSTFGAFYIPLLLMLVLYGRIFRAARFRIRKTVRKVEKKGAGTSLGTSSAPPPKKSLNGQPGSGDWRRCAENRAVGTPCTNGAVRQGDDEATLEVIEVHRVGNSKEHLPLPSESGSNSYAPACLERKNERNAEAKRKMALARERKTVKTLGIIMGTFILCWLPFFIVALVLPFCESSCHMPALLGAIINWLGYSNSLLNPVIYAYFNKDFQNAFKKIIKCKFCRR
Procedure, shortened: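 Rat hippocampal 5HT1A receptors labelled with [3H]8-OH-DPAT; values are means of three separate experiments varying by no more than 25%.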

D(4) dopamine receptor [4] = biological target: T3, D(4) dopamine receptor (Homo sapiens, UniProt P21917); assay: Tested for antagonist binding affinity by measuring displacement of [3H]-spiperone from Human Dopamine receptor D4 expressed in CHO K-1 cells; type: cell-based
T3 sequence (P21917 whole entry): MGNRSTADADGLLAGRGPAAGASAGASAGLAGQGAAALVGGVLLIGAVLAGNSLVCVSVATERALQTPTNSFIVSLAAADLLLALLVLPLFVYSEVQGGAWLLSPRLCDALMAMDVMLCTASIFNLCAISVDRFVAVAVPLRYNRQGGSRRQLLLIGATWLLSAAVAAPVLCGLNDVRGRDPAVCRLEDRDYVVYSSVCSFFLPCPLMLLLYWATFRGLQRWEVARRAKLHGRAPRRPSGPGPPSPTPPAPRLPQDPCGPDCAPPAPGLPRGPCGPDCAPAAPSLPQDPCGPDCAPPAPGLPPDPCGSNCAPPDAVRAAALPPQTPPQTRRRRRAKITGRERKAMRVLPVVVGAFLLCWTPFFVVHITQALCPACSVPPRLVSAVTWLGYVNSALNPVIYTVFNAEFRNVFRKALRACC
Procedure, shortened: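 Antagonist-radioligand binding: displacement of [3H]spiperone from D4.2 dopamine receptors; Ki values means of three separate experiments, varying no more than 25%.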

D(2) dopamine receptor [5] = biological target: T1, D(2) dopamine receptor; assay: Tested for agonist binding affinity by measuring displacement of [3H]NPA from Human Dopamine receptor D2L expressed in CHO K-1 cells; type: cell-based
Procedure, shortened: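 Agonist-state D2L affinity measured by displacement of [3H]NPA (N-propylnorapomorphine); Ki values are means of three separate experiments varying by no more than 25%.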

[6] = biological target: D(3) dopamine receptor (Rattus norvegicus) (UniProt P19020); assay: Antagonist activity by measuring the inhibition of quinpirole stimulated [3H]- thymidine uptake against Dopamine receptor D3; the compound is active; type: functional; details: filed as antagonist
Sequence of D(3) dopamine receptor (Rattus norvegicus) (P19020 whole entry): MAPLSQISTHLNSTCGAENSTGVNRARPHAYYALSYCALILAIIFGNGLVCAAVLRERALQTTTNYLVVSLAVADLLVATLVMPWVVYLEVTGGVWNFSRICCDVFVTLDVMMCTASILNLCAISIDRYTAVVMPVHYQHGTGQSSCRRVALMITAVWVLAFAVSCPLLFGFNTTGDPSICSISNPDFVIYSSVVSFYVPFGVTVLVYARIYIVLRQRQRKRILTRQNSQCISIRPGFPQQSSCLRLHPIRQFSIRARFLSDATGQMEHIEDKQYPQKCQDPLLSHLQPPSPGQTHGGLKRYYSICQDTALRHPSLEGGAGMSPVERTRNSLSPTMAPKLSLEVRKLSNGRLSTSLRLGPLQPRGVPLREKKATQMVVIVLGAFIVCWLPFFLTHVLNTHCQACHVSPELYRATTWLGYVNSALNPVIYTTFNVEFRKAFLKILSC

[7] = biological target: D(3) dopamine receptor (Rattus norvegicus) (UniProt P19020); assay: (§2) Intrinsic activity (IA) by the mitogenesis assay
[8] = biological target: T2, 5-hydroxytryptamine receptor 1A; assay: Tested for binding affinity by measuring displacement of [3H]8-OH-DPAT from rat serotonin 5-hydroxytryptamine 1A receptor in rat hippocampus; type: tissue-based
Procedure, shortened: (§3)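 Rat brain binding: hippocampal 5HT1A with [3H]8-OH-DPAT, cortical 5HT2 with [3H]ketanserin as radioligand; values means of three separate experiments, varying no more than 25%.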

D(4) dopamine receptor [9] = biological target: T3, D(4) dopamine receptor; assay: Tested for antagonist binding affinity by measuring displacement of [3H]spiperone from Human Dopamine receptor D4 expressed in CHO K-1 cells; type: cell-based; procedure, shortened: as §1
[10] = biological target: Serotonin 2 (5-HT2) receptor (Rattus norvegicus, UniProt P30994+P08909+P14842); assay: Tested for binding affinity by measuring displacement of [3H]ketanserin from rat serotonin 5-hydroxytryptamine 2 receptor in rat cortex; procedure, shortened: as §3
D(2) dopamine receptor [11] = biological target: T1, D(2) dopamine receptor; assay: Human Dopamine receptor D2L affinities to determine agonist activity, using [3H]N-0437 as radioligand; type: functional
D(2) dopamine receptor [12] = biological target: D(2) dopamine receptor (Rattus norvegicus, UniProt P61169); assay: Agonist activity by measuring the [3H]thymidine uptake against Dopamine receptor D2L from rat; type: functional
Sequence of D(2) dopamine receptor (Rattus norvegicus, UniProt P61169) (P61169 whole entry): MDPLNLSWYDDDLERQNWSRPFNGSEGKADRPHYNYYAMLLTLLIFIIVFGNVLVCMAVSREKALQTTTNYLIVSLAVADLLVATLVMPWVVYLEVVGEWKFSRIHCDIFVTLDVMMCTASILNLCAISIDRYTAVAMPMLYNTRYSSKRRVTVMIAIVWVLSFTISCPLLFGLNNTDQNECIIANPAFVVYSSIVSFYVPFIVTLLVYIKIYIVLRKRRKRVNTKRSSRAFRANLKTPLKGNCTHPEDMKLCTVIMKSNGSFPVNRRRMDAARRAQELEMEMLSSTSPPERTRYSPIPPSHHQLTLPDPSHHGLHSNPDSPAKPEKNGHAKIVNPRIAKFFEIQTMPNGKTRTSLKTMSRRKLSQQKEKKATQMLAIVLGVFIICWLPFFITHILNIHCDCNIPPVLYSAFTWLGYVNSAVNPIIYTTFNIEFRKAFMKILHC

D(3) dopamine receptor [13] = biological target: T4, D(3) dopamine receptor (Rattus norvegicus, UniProt P19020); assay: Agonist activity by measuring the [3H]-thymidine uptake against Dopamine receptor D3 from rat; type: functional
T4 sequence (P19020 whole entry): as the sequence (P19020 whole entry) above

D(3) dopamine receptor [14] = biological target: T4, D(3) dopamine receptor; assay: Agonist activity by measuring the [3H]thymidine uptake against Dopamine receptor D3 from rat; type: functional
Rattus norvegicus [15] = organism: Rattus norvegicus; assay: Yawning after 30 min in reserpinized rats; type: functional
Procedure, shortened: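 Male Wistar rats (180-200 g) reserpinized with 10 mg/kg sc reserpine 18-24 h prior; drug dissolved in a few drops warmed 96% ethanol then saline, 1 mL/kg sc; yawns counted per rat over first 30 min post-injection, mean ± SEM.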

[16] = biological target: D(3) dopamine receptor (Rattus norvegicus) (UniProt P19020); assay: as §2; type: functional
Rattus norvegicus [17] = organism: Rattus norvegicus; assay: Flat body posture after 30 min in 4 reserpinized rats; type: functional
Procedure, shortened: (§4)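 Male Wistar rats (180-200 g) given reserpine 10 mg/kg sc 18-24 h before; test drug in ethanol/saline, 1 mL/kg sc in neck after acclimation in single boxes; number of rats showing the behaviour during first 30 min after injection recorded; saline n=8.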

Rattus norvegicus [18] = organism: Rattus norvegicus; assay: Sniffing after 30 min in 4 reserpinized rats; type: functional; procedure, shortened: as §4
Rattus norvegicus [19] = organism: Rattus norvegicus; assay: Lower lip retraction after 30 min in 4 reserpinized rats; type: functional; procedure, shortened: as §4

Row | SMILES | Ki (D(3) dopamine receptor [1]) [nM] | Ki (D(2) dopamine receptor [2]) [nM] | Ki (D(2) dopamine receptor [5]) [nM] | Ki [8] [nM] | Ki (D(4) dopamine receptor [9]) [nM] | EC50 (D(2) dopamine receptor [12]) [nM] | also measured
1 | CCCN1CCO[C@@H]2c3cc(O)ccc3OC[C@H]21 (relative stereo) | 78 | > 10000 | – | – | – | – | –
2 | CCCN1CCO[C@H]2c3cc(O)ccc3OC[C@@H]21 | > 10000 | > 10000 | – | – | – | – | –
3 | CCCN1CCOC2c3cc(O)ccc3[S+]([O-])CC21 (stereo unspecified) | 29 | – | 197 | – | – | – | Ki [3]: Not Active; IC50 (D(4) dopamine receptor [4]): > 10000 nM
4 | CCCN1CCO[C@@H]2c3cc(O)ccc3OC[C@H]21 [listing 1 of 2 here] | – | – | – | – | – | – | Activity [6]: Antagonist; Intrinsic activity [7]: 54%
5 | CCCN1CCO[C@H]2c3cc(O)ccc3SC[C@@H]21 | 3000 | – | 854 | > 1000 | > 3300 | – | Ki [10]: > 5000 nM
6 | CCCN1CCO[C@@H]2c3cc(O)ccc3OC[C@H]21 [listing 2 of 2 here] | 1.4 | 1180 | – | 1670 | 169 | 5.7 | Ki (D(2) dopamine receptor [11]): 42 nM; EC50 (D(3) dopamine receptor [13]): 0.36 nM
7 | CCCN1CCO[C@@H]2c3cc(O)ccc3SC[C@H]21 | 2.87 | – | 1.14 | 30 | 17.6 | 0.013 | EC50 (D(3) dopamine receptor [14]): 0.007 nM; Ya (Rattus norvegicus [15]): 0; Intrinsic activity [16]: 45%; FB (Rattus norvegicus [17]): 4; Sni (Rattus norvegicus [18]): 4; LL (Rattus norvegicus [19]): 3; Ki [10]: > 5000 nM
8 | CCCN1CCO[C@@H]2c3cc(O)ccc3OC[C@@H]21 (relative stereo) | > 10000 | > 10000 | – | – | – | – | –
9 | CCCN1CCOC2c3cc(O)ccc3SCC21 (trans isomer) | 1.56 | 533 | – | – | 44.4 | – | –
10 | CCCN1CCO[C@@H]2c3cc(O)ccc3SC[C@@H]21 (relative stereo) | 3.58 | – | 74 | – | 193 | 122 | EC50 (D(3) dopamine receptor [14]): 36 nM; Activity [6]: Antagonist; Ki [3]: Not Active; Ya (Rattus norvegicus [15]): 11; Intrinsic activity [16]: 57%; FB (Rattus norvegicus [17]): 0; Sni (Rattus norvegicus [18]): 0; LL (Rattus norvegicus [19]): 0
